Experiments:
chip-bound C-peptide = target: T1, chip-bound C-peptide (Homo sapiens, UniProt P01308); experiment: SPR binding of C-peptide in solution to chip-bound C-peptide
T1 sequence (P01308 57-87 limits assumed): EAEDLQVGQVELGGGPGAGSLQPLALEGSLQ
Method in brief: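 Peptide was immobilised on the sensor chip by surface thiol coupling via the C-terminus (up to 5000 RU) or amine coupling via the N-terminus (up to 1000 RU). The same peptide was run as analyte at 20 µl/min, diluted from a 600 µM stock in H2O/HCl pH 5. Running buffers spanned pH 3–7 (citrate, bis-Tris or Tris/HCl, 10 mM) with 100 mM NaCl and 0.005% SP20.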

[1] = target: insulin-insulin interactions (chip-bound insulin) (Homo sapiens, UniProt P01308); type: binding; settings: peptide mixed with insulin analyte
Method in brief: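 Biacore SPR with insulin immobilized either C-terminally (surface thiol coupling, up to 5000 RU) or N-terminally (amine coupling, up to 1000 RU). Test peptide was premixed with insulin analyte at 1, 5, 10 and 20 µM and flowed at 20 µl/min. Running buffer was 10 mM Na citrate pH 5 with 100 mM NaCl and 0.005% SP20. Curves are averages of three runs after blank subtraction.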

insulin hexamer = insulin hexamer (Homo sapiens, UniProt P01308); experiment: ESI-MS analysis of insulin oligomer states in insulin/C-peptide mixtures
insulin hexamer, sequence (P01308 25-54 limits assumed): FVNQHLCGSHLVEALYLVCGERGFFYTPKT
insulin hexamer, sequence (P01308 90-110 limits assumed): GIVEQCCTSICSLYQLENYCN

insulin-insulin interactions (chip-bound insulin), sequence (P01308 25-54 limits assumed): as the sequence (P01308 25-54 limits assumed) above

binding of C-peptide in solution to chip-bound C-peptide (chip-bound C-peptide): no evidence for such binding
effect on rate of dissociation in insulin-insulin SPR [1]: slightly reduce the rate of dissociation
Substance: C-peptide
effects on insulin in ESI-MS compared with scrambled C-peptide (insulin hexamer; at low peptide concentrations): slightly more effects on insulin than scrambled C-peptide
insulin hexamer signals in ESI mass spectra (insulin hexamer; nano-ESI-MS, pH 5, insulin 30 µM and C-peptide 30 µM (1:1)): markedly decreased from their level in insulin solutions to an absence in insulin-C-peptide mixtures

Source: PMC2773842 (Cellular and Molecular Life Sciences: CMLS, 2006)
